Compound activity (PubChem)
PTK2B oligo ant – blocks oligomerization of human Pyk2 in cells | Q14289 | Q293 cells, Pyk2 FERM NanoBiT luminescence; stronger effect = lower value | z-score (the deposit names both 25 µM and 10 µM) | 99,000 compounds, 0.83% hits;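 active = Z-score of -3 or lower, scaled per plate to the spread of control and sample wells; inactive = z-score above -3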;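 note: negative z-score means lost luminescence so less FERM oligomerization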
PLK1 inh – blocks human PLK1 kinase activity | AID 619 | recombinant PLK1 kinase, TR-FRET peptide phosphorylation | 97,000 compounds, 0.53% hits | P53350 | inhibition, % at 10 µM;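 active = inhibition of 50% or more in the single-concentration screen; inactive = inhibition below 50%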;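 note: 0% = DMSO max control and 100% = H-89 dihydrochloride min control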
FAK blocker – FAK (human) kinase inhibition; Q05397; biochemical FAK kinase activity assay; inhibition, %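 (tested at 7 µM)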; 97,000 compounds, 0.84% hits; AID 727; in the data active = inhibition above about 19%;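 note: 0% = DMSO and 100% = reference compound high control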
Target sequence (Q05397 whole entry, looked up): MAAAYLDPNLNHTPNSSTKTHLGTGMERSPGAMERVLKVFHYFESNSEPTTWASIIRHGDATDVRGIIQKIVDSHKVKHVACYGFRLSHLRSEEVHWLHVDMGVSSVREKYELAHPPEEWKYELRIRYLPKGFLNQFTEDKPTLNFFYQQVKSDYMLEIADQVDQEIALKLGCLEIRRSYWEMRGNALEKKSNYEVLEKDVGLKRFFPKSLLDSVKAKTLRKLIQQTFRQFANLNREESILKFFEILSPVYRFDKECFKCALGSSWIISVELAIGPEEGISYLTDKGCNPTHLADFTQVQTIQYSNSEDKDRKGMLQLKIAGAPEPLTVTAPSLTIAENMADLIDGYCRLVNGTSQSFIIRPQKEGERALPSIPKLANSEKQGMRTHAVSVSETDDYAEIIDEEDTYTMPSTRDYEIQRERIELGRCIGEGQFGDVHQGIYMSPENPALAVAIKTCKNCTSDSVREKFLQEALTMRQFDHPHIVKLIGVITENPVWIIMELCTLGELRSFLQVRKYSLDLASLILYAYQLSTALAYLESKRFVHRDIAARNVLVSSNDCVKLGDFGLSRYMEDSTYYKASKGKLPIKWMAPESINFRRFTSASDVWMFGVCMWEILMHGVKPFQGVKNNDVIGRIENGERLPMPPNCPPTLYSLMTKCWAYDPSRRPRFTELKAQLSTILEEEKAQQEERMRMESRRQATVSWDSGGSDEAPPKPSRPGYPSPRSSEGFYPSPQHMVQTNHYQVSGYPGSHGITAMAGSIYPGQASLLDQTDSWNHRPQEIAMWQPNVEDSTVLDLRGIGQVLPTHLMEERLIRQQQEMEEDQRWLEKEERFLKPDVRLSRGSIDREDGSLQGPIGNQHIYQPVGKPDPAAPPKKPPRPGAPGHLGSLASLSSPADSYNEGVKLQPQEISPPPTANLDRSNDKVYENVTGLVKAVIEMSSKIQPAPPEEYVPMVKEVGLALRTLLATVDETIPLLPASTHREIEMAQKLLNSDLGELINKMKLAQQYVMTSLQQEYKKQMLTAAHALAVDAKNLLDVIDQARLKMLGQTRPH
Cav32 inh – inhibitors of human Cav3.2 T-type calcium channel; Cav3.2-expressing cells, Fluo-4 calcium fluorescence FDSS; stronger effect = lower value; B-score at 10 µM; 100,000 compounds, 4% hits;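 active = single-dose well whose peak fluorescence ratio is a statistical outlier from its plate by either plate-standardised score or position-corrected B-score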
HIV Rev-RRE inh – HIV Rev-RRE protein-RNA interaction inhibition. inhibition, % at 8 µM. 97,000 compounds, 0.79% hits. Rev peptide-RRE RNA binding, FRET. P05866;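 active = inhibition above the screen-wide mean plus 3 SD, cut at about 35% in these data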;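 note: 0% = median DMSO wells and 100% = median Neomycin B control wells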
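Assay system: labelled RRE RNA duplex and labelled Rev peptide / Medium: HEPES pH 7.5 salt buffer with EDTA / Reagent: labelled Rev peptide / Schedule: 5 + 15 min at 25 °C / Signal: FRET, excitation 480 nm, emission 540 nm donor and 671 nm acceptor / Benchmarks: DMSO and neomycin B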
Plk1 PBD FP – inhibitors of human Plk1 polo box domain binding; P53350; Plk1 PBD phosphopeptide binding, fluorescence polarization; inhibition, %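 (tested at about 20 µM)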; 97,000 compounds, 0.13% hits; in the data active = inhibition above about 34%, passing the limit was not always enough
Starred values were filed as active, the others as inactive; nt = not tested or not shown; [ ] = another dose, or the depositor's remark. Sampled rows, rich in hits. Any-hit rate of the full collection: about 5.8%.

SMILES | PTK2B oligo ant | PLK1 inh | FAK blocker | Cav32 inh | HIV Rev-RRE inh | Plk1 PBD FP
COc1ccc(NC(=O)N(CCN2CCCC2)Cc2cc3cc(OC)c(OC)cc3[nH]c2=O)cc1 | -0.46 | -8.8 | 0.9 | nt | 11.9 | -7.0
Cc1ccc(-n2c(C)cc(/C=N/NC(=O)CN(c3ccc(C)cc3C)S(C)(=O)=O)c2C)cc1 | 0.63 | -12.4 | -2.2 | -8.44* | 1.9 | -31.5
CCOC(=O)c1c(NC(=O)Cn2nnc(-c3ccc(Cl)cc3)n2)sc(CC)c1C | 1.96 | -9.7 | -0.7 | -1.01 | 2.4 | -9.8
O=C(CSc1ncn[nH]1)NCCC(c1ccccc1)c1ccccc1 | -0.16 | -8.9 | -1.6 | -0.147 | 3.0 | -3.4
COc1ccccc1NC(=O)CC1C(=O)NCCN1C(=O)Nc1ccccc1 (stereo unspecified) | -0.19 | -8.2 | -3.8 | 0.295 | 6.1 | -3.2
Cc1nc(SCC(=O)NCCc2ccccc2)nc(C)c1C | -0.95 | 6.3 | -0.5 | 0.209 | 6.0 | 10.2
O=C(CSC1=Nc2ccccc2C2=NC(CC(=O)NC3CCCCC3)C(=O)N12)NCc1ccco1 (stereo unspecified) | -0.71 | -14.0 | 3.2 | -0.71 | 7.5 | 0.0
O=C(O)C1C2C=CC3(CN(Cc4ccco4)C(=O)C13)O2 (stereo unspecified) | nt | 58.5* | 0.1 | 0.0178 | 5.9 | 2.2
Cc1ccc(C(c2nnnn2C2CCCC2)N2CCN(c3nc4ccccc4s3)CC2)cc1 (stereo unspecified) | -2.7 | -11.6 | 1.6 | -8.07* | 5.9 | 18.6
COc1ccc(C(=O)Nc2oc(-c3ccccc3)c(-c3ccccc3)c2C#N)cc1OC | -2.91 | -21.8 | 0.0 | -2.9 | 3.6 | -10.3
CCc1nnc(NC(=O)CSc2nnc(CNc3ccc(F)cc3)n2C2CCCCC2)s1 | -2.83 | -1.6 | 4.8 | -1.12 | 0.7 | -0.1
c1ccc(-n2cnc3cc(NCc4ccccn4)ccc32)cc1 | -3.42* | -4.6 | 7.4 | 1.04 | 4.8 | 12.4
COc1cccc(OCC(=O)N(Cc2nc(-c3ccc(Cl)cc3)no2)C(C)C)c1 | nt | 0.0 | 0.0 | -2.63 | 4.3 | 24.1
COCCNC(=O)c1cnn2c1NC(c1ccco1)CC2C(F)(F)F (stereo unspecified) | -0.07 | -9.0 | -0.2 | -0.276 | 8.2 | 5.0
CN(C1CCCCC1)S(=O)(=O)c1ccc2c(c1)c(=O)c(C(=O)NCCN1CCCC1)cn2C | nt | 61.8* | -2.9 | 0.87 | 9.8 | -0.7
CCN(CC)c1ccc(/C=N/N2CCOCC2)cc1 | 0.2 | 0.7 | -1.2 | 0.877 | -2.2 | -4.9
CCCCCCSc1nnc(-c2cnn(-c3ccccc3)c2-n2cccc2)n1C | -1.63 | -4.0 | 1.5 | -8.94* | -5.8 | -18.0
Cc1oc(-c2ccccc2)nc1Cn1cccc1C1=NC(c2ccccc2)CO1 (stereo unspecified) | 0.19 | -9.7 | 0.7 | -5.64* | 15.0 | 1.5
CCOC(=O)c1[nH]c2ccccc2c1CCCN1C(=O)c2ccccc2C1=O | -3.03* | -11.8 | 0.8 | -1.05 | 1.0 | -4.3
CCn1c(CCC(=O)Nc2nc3c(s2)CCCC3)nc2cc(S(=O)(=O)N(C)C)ccc21 | 0.53 | -9.0 | -0.6 | -1.43 | 1.0 | 10.6
Cc1ccc(C)n1-c1ccc(-c2nnc3n2CCCCC3)s1 | 1.1 | -3.9 | -1.9 | -0.265 | -4.0 | -26.4
CCC(C)(C)n1nnnc1CN1CCN(C(c2ccccc2)c2ccccc2)CC1 | -1.44 | -5.9 | 2.0 | -3.42* | 0.6 | -12.9
O=C(Nc1ccccc1C(F)(F)F)c1ccc(CN2CCC(Cc3ccccc3)CC2)cc1 | 0.19 | -3.2 | -0.5 | -7.71* | 10.5 | 13.6
CC(C)C(=O)N1CCN(c2nc(-c3ccccc3)c3c(c2C#N)CCCC3)CC1 | -1.6 | -6.2 | 2.3 | -5.27* | 7.3 | -4.0
CCCCOCCCn1cnc2c([nH]c3cc(OC)ccc32)c1=O | 2.09 | 0.8 | 0.5 | 1.04 | 11.7 | -4.2
SMILES | PTK2B oligo ant | PLK1 inh | FAK blocker | Cav32 inh | HIV Rev-RRE inh | Plk1 PBD FP
COc1ccc(C(=O)Nc2cc(C(C)=O)c(/C=C/N(C)C)oc2=O)cc1 | -0.21 | -15.9 | -1.4 | nt | 121.8*[fluorescence artefact?] | -80.7
O=C1c2[nH]nc(-c3ccccc3O)c2C(c2ccccc2)N1Cc1ccco1 (stereo unspecified) | -1.58 | -10.2 | 0.6 | -3.44 | 12.4 | 5.7
Cc1cccc(Nc2ccccc2C(=O)OCC(=O)N(C)C2CCS(=O)(=O)C2)c1C (stereo unspecified) | 0.7 | -14.5 | 4.1 | -3.38* | 8.5 | 12.2
COc1ccc(-c2nnn(CC(=O)N(Cc3ccccc3Cl)C(C(=O)NCC3CCCO3)c3ccco3)n2)cc1OC (stereo unspecified) | -0.43 | -5.8 | -4.8 | -0.999 | 0.6 | -11.5
CCc1ccc(NC(=O)CNC(=O)c2cn(-c3ccccc3OC)c(=O)c3ccccc23)cc1 | -1.31 | -11.8 | 2.1 | -4.15* | 3.2 | -4.3
Cc1ccc(S(=O)(=O)NCC(=O)OC(C(=O)c2ccccc2)c2ccccc2)cc1 (stereo unspecified) | 0.56 | -0.1 | 0.9 | -3.54* | 5.1 | -0.6
Cc1cccc(NC(=O)CSc2ncnc3nc[nH]c23)c1C | 0.47 | 16.4 | -9.9 | -0.354 | 2.0 | 24.3
